Measurements reported in ChEMBL document CHEMBL2321777, “Selective mGAT2 (BGT-1) GABA uptake inhibitors: design, synthesis, and pharmacological characterization” (J Med Chem, 2013).

Experiments:
[1] = biological target: Sodium- and chloride-dependent GABA transporter 1 (Mus musculus, UniProt P31648); test: Inhibition of [3H]GABA uptake at mouse GAT1 expressed in HEK293 cells after 3 mins by scintillation counting analysis; format: cell-based
Outline: (§1)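 Uptake measured in primary mouse cortical astrocyte or neuron cultures, or in cells stably overexpressing the respective recombinant mGAT. Cells were incubated at 37 °C in phosphate-buffered saline with [3H]GABA (1 μCi/mL), 1 μM GABA and increasing inhibitor concentrations. After 3 min, uptake was stopped by automated washing. Cells were solubilized in scintillant, radioactivity was counted, and inhibition curves were analyzed.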

GABA transporter 2 = biological target: T1, GABA transporter 2 (Mus musculus, UniProt P31651); test: Inhibition of [3H]GABA uptake at mouse GAT2 expressed in HEK293 cells after 3 mins by scintillation counting analysis; format: cell-based; outline: as §1
T1 sequence (P31651 whole entry): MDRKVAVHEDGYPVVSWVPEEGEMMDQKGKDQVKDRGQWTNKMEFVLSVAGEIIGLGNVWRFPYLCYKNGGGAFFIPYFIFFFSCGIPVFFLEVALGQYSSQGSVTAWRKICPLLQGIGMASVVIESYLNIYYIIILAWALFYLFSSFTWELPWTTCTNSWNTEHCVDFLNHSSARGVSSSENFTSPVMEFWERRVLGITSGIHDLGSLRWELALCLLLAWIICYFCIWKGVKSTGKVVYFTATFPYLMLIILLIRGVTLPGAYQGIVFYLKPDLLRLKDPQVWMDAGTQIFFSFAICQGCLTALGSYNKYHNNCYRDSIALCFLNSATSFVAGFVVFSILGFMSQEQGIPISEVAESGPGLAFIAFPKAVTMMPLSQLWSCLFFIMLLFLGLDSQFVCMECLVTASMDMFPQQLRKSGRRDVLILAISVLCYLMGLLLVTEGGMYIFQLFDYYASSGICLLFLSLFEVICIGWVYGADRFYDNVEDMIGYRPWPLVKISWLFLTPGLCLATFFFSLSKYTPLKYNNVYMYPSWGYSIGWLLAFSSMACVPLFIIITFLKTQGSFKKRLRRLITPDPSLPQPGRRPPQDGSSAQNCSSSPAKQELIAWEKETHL

GABA transporter 4 = biological target: T2, GABA transporter 4 (Mus musculus, UniProt P31650); test: Inhibition of [3H]GABA uptake at mouse GAT4 expressed in HEK293 cells after 3 mins by scintillation counting analysis; format: cell-based; outline: as §1
T2 sequence (P31650 whole entry): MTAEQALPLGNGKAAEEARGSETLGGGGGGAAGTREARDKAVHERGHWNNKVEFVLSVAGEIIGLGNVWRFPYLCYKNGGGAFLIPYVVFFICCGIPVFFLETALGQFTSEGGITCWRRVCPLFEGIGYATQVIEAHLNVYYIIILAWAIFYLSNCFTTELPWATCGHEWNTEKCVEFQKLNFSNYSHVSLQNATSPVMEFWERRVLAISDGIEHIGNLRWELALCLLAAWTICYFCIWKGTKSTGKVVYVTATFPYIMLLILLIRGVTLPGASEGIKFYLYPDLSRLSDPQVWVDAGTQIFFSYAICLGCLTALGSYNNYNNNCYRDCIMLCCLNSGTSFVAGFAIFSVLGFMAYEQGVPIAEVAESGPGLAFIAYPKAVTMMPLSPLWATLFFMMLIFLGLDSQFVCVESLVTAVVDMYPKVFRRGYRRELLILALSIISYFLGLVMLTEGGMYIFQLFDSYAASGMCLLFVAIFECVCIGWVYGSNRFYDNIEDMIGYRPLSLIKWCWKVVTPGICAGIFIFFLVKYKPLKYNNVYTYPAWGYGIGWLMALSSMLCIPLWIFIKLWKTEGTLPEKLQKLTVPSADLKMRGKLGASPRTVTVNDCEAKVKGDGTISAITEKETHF

[2] = biological target: GABA transporter (Mus musculus); test: Inhibition of [3H]GABA uptake in mouse neurons after 3 mins by scintillation counting analysis
[3] = biological target: GABA transporter (Mus musculus); test: Inhibition of [3H]GABA uptake in mouse astrocytes after 3 mins by scintillation counting analysis
GABA transporter 3 = biological target: T3, GABA transporter 3 (Mus musculus, UniProt P31649); test: Inhibition of [3H]GABA uptake at mouse GAT3 expressed in HEK293 cells after 3 mins by scintillation counting analysis; format: cell-based; outline: as §1
T3 sequence (P31649 whole entry): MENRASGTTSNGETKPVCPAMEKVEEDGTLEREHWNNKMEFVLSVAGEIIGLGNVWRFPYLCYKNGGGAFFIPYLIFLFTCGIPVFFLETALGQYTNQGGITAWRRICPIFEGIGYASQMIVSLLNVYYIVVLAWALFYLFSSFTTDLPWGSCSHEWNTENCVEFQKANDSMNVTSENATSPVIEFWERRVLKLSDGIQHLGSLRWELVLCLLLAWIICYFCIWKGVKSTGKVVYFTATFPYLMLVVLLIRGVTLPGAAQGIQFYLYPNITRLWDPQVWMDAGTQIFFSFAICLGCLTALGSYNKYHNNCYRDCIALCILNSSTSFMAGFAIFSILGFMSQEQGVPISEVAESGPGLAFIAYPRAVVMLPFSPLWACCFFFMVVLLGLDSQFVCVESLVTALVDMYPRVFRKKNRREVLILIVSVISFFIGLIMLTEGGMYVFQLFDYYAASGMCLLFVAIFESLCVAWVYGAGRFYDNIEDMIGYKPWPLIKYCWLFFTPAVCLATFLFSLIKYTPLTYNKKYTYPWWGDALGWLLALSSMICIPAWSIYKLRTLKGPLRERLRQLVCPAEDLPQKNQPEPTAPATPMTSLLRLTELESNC

Mus musculus [4] = test: Anticonvulsant activity in ip dosed audiogenic seizure susceptible Frings mouse model after 15 mins; format: functional
Mus musculus [5] = test: Anticonvulsant activity in ip dosed audiogenic seizure susceptible Frings mouse model after 60 mins; format: functional; settings: 1 h

IC50 [1] [µM] | IC50 (GABA transporter 4; read-out: IC50) [µM] | IC50 (GABA transporter 3; read-out: IC50) [µM] | IC50 (GABA transporter 4; read-out: pIC50 (converted)) [µM] | SMILES | IC50 (GABA transporter 2) [µM] | IC50 [2] [µM] | IC50 [3] [µM] | ED50 (Mus musculus [4]) [mg/kg] | IC50 (GABA transporter 3; read-out: pIC50 (converted)) [µM] | ED50 (Mus musculus [5]) [mg/kg]
450 | > 3000 | > 3000 |  | CNC1CCCc2onc(O)c21 (centres undefined) | > 3000 | 405 | 48 |  |  | 
7 | > 300 | > 300 |  | Cc1ccsc1C(=CCCN(C)C1CCCc2o[nH]c(=O)c21)c1sccc1C (centres undefined) |  |  |  |  |  | 
40 | > 300 | > 300 |  | Cc1ccsc1C(=CCCN(C)C1C2C=CC(C2)C1C(=O)O)c1sccc1C (centres undefined) | 144 |  |  |  |  | 
17 | > 300 | > 300 |  | Cc1ccsc1C(=CCCN(C)C1CCC=C1C(=O)O)c1sccc1C (centres undefined) | 50 |  |  |  |  | 
307 | 286 | > 300 | 3470 | Cc1ccsc1C(=CCCN(C)C1CCCC=C1C(=O)O)c1sccc1C (centres undefined) | 45 |  |  | 20.4 |  | 
> 500 | > 500 | > 500 |  | CNC1C2C=CC(C2)C1C(=O)O (centres undefined) |  |  |  |  |  | 
423 | > 1000 | > 1000 |  | CNC1CCCC=C1C(=O)O (centres undefined) |  |  |  |  |  | 
0.8 | 800 | > 300 |  | Cc1ccsc1C(=CCCN1CCC[C@@H](C(=O)O)C1)c1sccc1C [TIAGABINE] |  |  |  |  |  | 1.1

SMILES | IC50 [1] [µM] | IC50 (GABA transporter 4; read-out: IC50) [µM] | IC50 (GABA transporter 3; read-out: IC50) [µM] | IC50 (GABA transporter 4; read-out: pIC50 (converted)) [µM] | IC50 (GABA transporter 2) [µM] | IC50 [2] [µM] | IC50 [3] [µM] | ED50 (Mus musculus [4]) [mg/kg] | IC50 (GABA transporter 3; read-out: pIC50 (converted)) [µM] | ED50 (Mus musculus [5]) [mg/kg]
Cc1ccsc1C(=CCCN(C)[C@@H]1CCCC[C@@H]1C(=O)O)c1sccc1C (relative stereo) | > 300 | > 300 | 281 |  | 50 |  |  |  | 3550 | 
CN[C@@H]1CCCC[C@H]1C(=O)O (relative stereo) | > 3000 | > 3000 | > 3000 |  | > 3000 | > 300 | > 300 |  |  | 
CN[C@H]1CCCC[C@H]1C(=O)O (relative stereo) | > 3000 | > 3000 | > 3000 |  | > 3000 | > 300 | > 300 |  |  | 
Cc1ccsc1C(=CCCN(C)[C@H]1CCCC[C@@H]1C(=O)O)c1sccc1C (relative stereo) | 273 | > 300 | > 300 |  | 36 |  |  |  |  | 
